“And” between values parts separate entries of the source, which are not always exact repeats. Identical values can stand only once.
Key:
BxPC3 cells [1] = test: Cell viability at increasing seeding density; format: cell-based, human; conditions: 100 μM, seeding density 1 × 10^5 to 9 × 10^5
BxPC3 cells [2] = test: Competition of compound 16 by σ2 agonists, flow cytometry; format: cell-based, human; conditions: preloading 45 min at increasing concentrations, then 16 (25 nM) 45 min
[3] = Molar extinction coefficient; format: physicochemical; conditions: EtOH solutions
Summary of the method: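 Absorbance spectra (200–600 nm) of test compound in EtOH at 1–100 μM, in 1 cm quartz cuvettes. ε was obtained by fitting Beer's law to absorbance at the excitation wavelength. Measurements were repeated twice.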

[4] = Fluorescence spectroscopy; format: physicochemical; conditions: for Φ (quantum yield): standard quinine sulfate; for excitation peaks (λexc): approximate values, solvent not stated
Summary of the method: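 Spectra taken in EtOH, CHCl3 and PBS on free bases (hydrochlorides also in EtOH/PBS), with 10 nm excitation/emission bandpass. Emission scanned 300–700 nm; excitation scanned 250–450 or 300–550 nm by compound. Quantum yield was relative to a quinine sulfate standard (reference value 0.546), with absorbance below 0.2 at 347 nm. Spectra were instrument-corrected and integrated, and a refractive-index correction applied.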

σ2 receptor = molecular target: T1, σ2 receptor (Rattus norvegicus, UniProt Q5U3Y7); test: σ2 receptor radioligand binding, [3H]DTG with; conditions: from Ki σ1 (guinea-pig brain) and Ki σ2 (rat liver)
T1 sequence (Q5U3Y7 1-176): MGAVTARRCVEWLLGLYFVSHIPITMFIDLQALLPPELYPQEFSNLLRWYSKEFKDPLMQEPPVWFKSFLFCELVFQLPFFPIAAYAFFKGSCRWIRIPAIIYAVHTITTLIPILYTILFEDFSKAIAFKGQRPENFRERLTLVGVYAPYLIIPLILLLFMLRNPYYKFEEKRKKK

SMILES	ε (molar extinction coefficient) [3] [L/mol/cm]	λem ([4]; CHCl3) [nm]	λexc ([4]; CHCl3) [nm]	Φ (quantum yield) ([4]; CHCl3)	λem ([4]; EtOH, free bases) [nm]	λexc ([4]; EtOH, free bases) [nm]	Φ (quantum yield) ([4]; EtOH, free bases)	λem ([4]; PBS, free bases) [nm]	λexc ([4]; PBS, free bases) [nm]	excitation peaks (λexc) [4]	cell death versus cell density (BxPC3 cells [1])	effect on mean fluorescence intensity of 16 (BxPC3 cells [2])	σ2 versus σ1 selectivity (σ2 receptor)
COc1cccc2c1CCCC2CCCN1CCN(C2CCCCC2)CC1 (stereo not shown) [compound 1, 1-cyclohexyl-4-[3-(5-methoxy-1,2,3,4-tetrahydronaphthalen-1-yl)propyl]piperazine]	–	–	–	–	–	–	–	–	–	–	decreased cell death as the density increased	decreased the mean fluorescence intensity of 16	–
O=[N+]([O-])c1ccc(NCCOCCOc2cccc3c2CCCC3CCCN2CCN(C3CCCCC3)CC2)c2nonc12 (stereo not shown) [compound 17, 2-[2-[5-[3-(4-Cyclohexylpiperazin-1-yl)propyl]-5,6,7,8-tetrahydronaphthalen-1-yloxy]ethoxy]-N-(7-nitro-2,1,3-benzoxadiazol-4-yl)ethanamine]	6544	512	450	0.18	520	465	0.04	520	460	~ 335 nm and ~ 450 nm	–	–	–
CN(C)c1cccc2c(S(=O)(=O)NCCCCCCOc3cccc4c3CCCC4CCCN3CCN(C4CCCCC4)CC3)cccc12 (stereo not shown) [compound 18, 5-Dimethylaonaphthalene-1-sulfonic acid 6-[5-[3-(4-cyclohexylpiperazin-1-yl)propyl]-5,6,7,8-tetrahydronaphthalen-1-yloxy]hexanamide]	4000	490	340	0.30	507	335	0.20	485	345	–	–	–	did not show any σ2 versus σ1 selectivity
Fc1cccc(F)c1[C@H]1CC[C@@H](N2CCN(C3CCCCC3)CC2)CC1 [compound 20, cis-1-cyclohexyl-4-[4-(2,6-difluorophenyl)cyclohexyl]piperazine]	–	–	–	–	–	–	–	–	–	–	decreased cell death as the density increased	decreased the mean fluorescence intensity of 16	–

Continued, in another order:

ε (molar extinction coefficient) [3] [L/mol/cm]	λem ([4]; CHCl3) [nm]	λexc ([4]; CHCl3) [nm]	Φ (quantum yield) ([4]; CHCl3)	λem ([4]; EtOH, free bases) [nm]	λexc ([4]; EtOH, free bases) [nm]	Φ (quantum yield) ([4]; EtOH, free bases)	λem ([4]; PBS, free bases) [nm]	λexc ([4]; PBS, free bases) [nm]	excitation peaks (λexc) [4]	SMILES	cell death versus cell density (BxPC3 cells [1])	effect on mean fluorescence intensity of 16 (BxPC3 cells [2])	σ2 versus σ1 selectivity (σ2 receptor)
14391	515	450	0.17	520	476	0.08	535	480	–	COc1cccc2c1CCCC2CCCN1CCN(C2CCN(CCCCCCNc3ccc([N+](=O)[O-])c4nonc34)CC2)CC1 (stereo not shown) [compound 7, 6-[4-[4-[3-(5-Methoxy-1,2,3,4-tetrahydronaphthalen-1-yl]propyl]piperazin-1-yl]piperidino]-N-(7-nitro-2,1,3-benzoxadiazol-4-yl)hexanamine]	–	–	–
2600	490	346	0.32	507	335	0.29	510	340	~ 335 nm and ~ 450 nm	COc1cccc2c1CCCC2CCCN1CCN(C2CCN(CCCCCCNS(=O)(=O)c3cccc4c(N(C)C)cccc34)CC2)CC1 (stereo not shown) [compound 8, 5-Dimethylaonaphthalene-1-sulfonic acid 6-[4-[4-[3-(5-methoxy-1,2,3,4-tetrahydronaphthalen-1-yl)propyl]piperazin-1-yl]piperidino]hexanamide]	–	–	–

From publication PMC3181126 (Journal of medicinal chemistry, 2011)
